Results taken from ChEMBL document CHEMBL4765342, “Substituted benzothiophene and benzofuran derivatives as a novel class of bone morphogenetic Protein-2 upregulators: Synthesis, anti-osteoporosis efficacies in ovariectomized rats and a zebrafish model, and ADME properties” (Eur J Med Chem, 2020).
Active and inactive are the calls of the source.

Legend:
[1] = system: Rattus norvegicus; experiment: Antiosteoporotic activity in Sprague-Dawley rat model of OVX-induced bone loss assessed as increase in number of trabeculae at 30 mg/kg, ig administered for 3 months with 1 day break after 6 consecutive days administration; format: functional, organism-based
In short: (§1)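 Female SD rats given bilateral ovariectomy (sham: fat tissue removed instead), adapted 1 week beforehand; dosing began on postoperative day 10, n = 10 per group. Test drugs as 3 mg/mL suspension by gavage; raloxifene hydrochloride at 0.5 mg/mL. Controls got water. Tetracycline 30 mg/kg ip 16 and 3 days before euthanasia. Tibia stained sections give trabecular morphology and TBV%. BMD of L4-6 measured by densitometry under pentobarbital 45 mg/kg anaesthesia. Reported as mean ± SD.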

[2] = system: Rattus norvegicus; experiment: Antiosteoporotic activity in Sprague-Dawley rat model of OVX-induced bone loss assessed as increase in trabecular bone volume at 30 mg/kg, ig administered for 3 months with 1 day break after 6 consecutive days administration; format: functional, organism-based; in short: as §1
[3] = species: Danio rerio; experiment: (§2) Antiosteoporotic activity in Zebra fish model of dexamethasone-induced bone loss assessed as increase in bone mineralization at 1 to 25 uM 6hpf embryo treated for 72 hrs with dexamethasone followed by incubation with drug and measured after 6 days post-fertilization by alizarin dye based imaging analysis; format: functional, organism-based; details: dose 1-25 µM, time 3.0 day
In short: (§3)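 AB-line zebrafish embryos at 6 hpf held in dexamethasone solution for 72 h, then exposed to drug, and cultured to 6 dpf. Larvae stained with alizarin red, rehydrated, decolorised and photographed. Stained area and integrated optical density were summed over the left-flank branchial bones: cleithrum, compass, opercle and branchiostegal rays. Values expressed relative to untreated controls set at 1.00.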

[4] = system: Rattus norvegicus; experiment: Antiosteoporotic activity in Sprague-Dawley rat model of OVX-induced bone loss assessed as increase in thickness of trabeculae at 30 mg/kg, ig administered for 3 months with 1 day break after 6 consecutive days administration; format: functional, organism-based; in short: as §1
[5] = biological target: Runt-related transcription factor 2 (Mus musculus) (UniProt Q08775); experiment: Upregulation of Runx2 transcriptional activity in mouse MC3T3-E1 cells transfected with p6OSE2-luc at 100 uM incubated for 48 hrs by firefly luciferase reporter gene assay relative to control; format: cell-based; details: filed as activator
In short: (§4)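 MC3T3-E1 cells reverse-transfected in suspension with p6OSE2-luc (Runx2-responsive reporter), 100 ng DNA per well, 10^5 cells/ml in α-MEM with 10% FBS, 37 °C in CO2. After 24 h the medium was replaced with complete medium containing compound, with lovastatin as positive control. Firefly luciferase read after a further 48 h as relative luminescence units. Significance by Dunnett's test.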

[6] = species: Danio rerio; experiment: as §2, with “by measuring increase in integrated optical density” for “at 1 to 25 uM”; format: functional, organism-based; details: dose 1-25 µM, time 3.0 day; in short: as §3
[7] = system: Rattus norvegicus; experiment: Antiosteoporotic activity in Sprague-Dawley rat model of OVX-induced bone loss assessed as increase in trabecular bone mineral density at 30 mg/kg, ig administered for 3 months with 1 day break after 6 consecutive days administration; format: functional, organism-based; in short: as §1
[8] = system: Rattus norvegicus; experiment: Antiosteoporotic activity in Sprague-Dawley rat model of OVX-induced bone loss assessed as narrowed gap between trabeculae at 30 mg/kg, ig administered for 3 months with 1 day break after 6 consecutive days administration; format: functional, organism-based; in short: as §1
[9] = species: Danio rerio; experiment: Antiosteoporotic activity in Zebra fish model of dexamethasone-induced bone loss assessed as increase in BMP-2 expression at 1 uM incubated for 24 hrs in presence of dexamethasone by Western blot analysis; format: functional, organism-based
In short: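 Protein extracts were prepared from untreated, dexamethasone-treated and drug-treated (1 µM, 24 h) zebrafish, and BMP-2 protein was then assessed.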

[10] = system: MC3T3-E1; experiment: Cytotoxicity against mouse MC3T3-E1 cells at 100 uM; format: cell-based; details: mc3t3-e1, 100 µM
[11] = biological target: Runt-related transcription factor 2 (Mus musculus) (UniProt Q08775); experiment: Upregulation of Runx2 transcriptional activity in mouse MC3T3-E1 cells transfected with p6OSE2-luc at 10 uM incubated for 48 hrs by firefly luciferase reporter gene assay relative to control; format: cell-based; details: filed as activator; in short: as §4
[12] = Solubility in PBS buffer at pH 7.4 assessed as precipitation of compound at 2500 nM; format: physicochemical; details: pH 7.4, 2.5 µM
[13] = Solubility in PBS buffer at pH 7.4 assessed as precipitation of compound at 625 nM; format: physicochemical; details: pH 7.4, 0.625 µM
[14] = Solubility in PBS buffer at pH 7.4 assessed as precipitation of compound at 156.25 nM; format: physicochemical; details: pH 7.4, 0.15625 µM
[15] = Toxicity in BALB/c mouse assessed as inflammatory infiltration in liver at 50 to 100 mg/kg, ig administered for 14 days; format: organism-based; details: in vivo, po, 336 h, dose 50-100 mg/kg, time 14 day
In short: (§5)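 BALB/c mice, 10 per group, gavaged daily for 14 days at 50 or 100 mg/kg; blank control group included. Hair, behaviour and neurological signs (fremitus, convulsion, spasm, gait disturbance) were observed. At day 14, mice were weighed and given routine blood tests and serum biochemistry (ALT, AST, urea, creatinine; n = 10). Liver and kidney were examined on paraffin-embedded histology sections.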

[16] = Toxicity in BALB/c mouse assessed as effect on behavioral change at 50 to 100 mg/kg, ig administered for 14 days; format: organism-based; details: in vivo, po, 336 h, dose 50-100 mg/kg, time 14 day; in short: as §5
[17] = Toxicity in BALB/c mouse assessed as hepatocyte nucleus mitosis at 50 to 100 mg/kg, ig administered for 14 days; format: organism-based; details: in vivo, po, 336 h, dose 50-100 mg/kg, time 14 day; in short: as §5
[18] = Solubility in PBS buffer at pH 7.4 assessed as precipitation of compound at 5000 nM; format: physicochemical; details: pH 7.4, 5 µM
[19] = Toxicity in BALB/c mouse assessed as necrosis in renal tubular epithelial cells at 50 to 100 mg/kg, ig administered for 14 days; format: organism-based; details: in vivo, po, 336 h, dose 50-100 mg/kg, time 14 day
In short: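 BALB/c mice, 10 per group: untreated blank group plus low (50 mg/kg) and high (100 mg/kg) dose groups, intragastric once daily for 14 days. Hair, behaviour and neurological signs monitored throughout. At day 14 mice were weighed and dissected. Kidney and liver tissue was fixed in 3 mm pieces, dehydrated through graded alcohol, cleared in xylene, embedded in paraffin, sectioned and examined histopathologically.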

[20] = Permeability across apical to basolateral side in human Caco-2 cells assessed as transepithelial electrical resistance at 10 uM incubated for 2 hrs LC-MS/MS analysis; format: ADME, cell-based; details: caco-2, 2 h
In short: (§6)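 Caco-2 monolayers, apical to basolateral direction. Plates preincubated 30 min at 37 °C, then exposed to 10 µM compound for 2 h at 37 °C without shaking. Donor and receiver samples were quenched, centrifuged and measured by LC/MS/MS, in duplicate. Papp calculated from receiver concentration, area and time. Monolayer integrity checked by TEER and by Lucifer yellow leakage (30 min, 37 °C, ex 485/em 530 nm).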

[21] = Toxicity in BALB/c mouse assessed as convulsion at 50 to 100 mg/kg, ig administered for 14 days; format: organism-based; details: in vivo, po, 336 h, dose 50-100 mg/kg, time 14 day; in short: as §5
[22] = Toxicity in BALB/c mouse assessed as hepatocyte necrotic foci at 50 to 100 mg/kg, ig administered for 14 days; format: organism-based; details: in vivo, po, 336 h, dose 50-100 mg/kg, time 14 day; in short: as §5
[23] = Apparent permeability across apical to basolateral side in human Caco-2 cells at 10 uM incubated for 2 hrs LC-MS/MS analysis; format: ADME, cell-based; details: Caco-2; in short: as §6
[24] = Toxicity in BALB/c mouse assessed as gait disturbance at 50 to 100 mg/kg, ig administered for 14 days; format: organism-based; details: in vivo, po, 336 h, dose 50-100 mg/kg, time 14 day; in short: as §5
[25] = Renal toxicity in BALB/c mouse assessed as effect on serum creatinine level at 50 to 100 mg/kg, ig administered for 14 days; format: organism-based; details: in vivo, po, 336 h, dose 50-100 mg/kg, time 14 day; in short: as §5
[26] = Toxicity in BALB/c mouse assessed as muscle spasm at 50 to 100 mg/kg, ig administered for 14 days; format: organism-based; details: in vivo, po, 336 h, dose 50-100 mg/kg, time 14 day; in short: as §5
[27] = Solubility in PBS buffer at pH 7.4 assessed as precipitation of compound at 312.5 nM; format: physicochemical; details: pH 7.4, 0.3125 µM
[28] = Hepatotoxicity in BALB/c mouse assessed as effect on serum AST level at 50 to 100 mg/kg, ig administered for 14 days; format: toxicity, organism-based; details: in vivo, po, 336 h, dose 50-100 mg/kg, time 14 day; in short: as §5
[29] = Toxicity in BALB/c mouse assessed as effect on liver megakaryocyte at 50 to 100 mg/kg, ig administered for 14 days; format: organism-based; details: in vivo, po, 336 h, dose 50-100 mg/kg, time 14 day; in short: as §5
[30] = Permeability across apical to basolateral side in human Caco-2 cells assessed as […] yellow leakage at 10 uM incubated for 2 hrs LC-MS/MS analysis; format: ADME, cell-based; details: caco-2, 2 h; in short: as §6
[31] = Toxicity in BALB/c mouse assessed as fremitus at 50 to 100 mg/kg, ig administered for 14 days; format: organism-based; details: in vivo, po, 336 h, dose 50-100 mg/kg, time 14 day; in short: as §5
[32] = Hepatotoxicity in BALB/c mouse assessed as effect on serum ALT level at 50 to 100 mg/kg, ig administered for 14 days; format: toxicity, organism-based; details: in vivo, po, 336 h, dose 50-100 mg/kg, time 14 day; in short: as §5
[33] = Toxicity in BALB/c mouse assessed as effect on hair at 50 to 100 mg/kg, ig administered for 14 days; format: organism-based; details: in vivo, po, 336 h, dose 50-100 mg/kg, time 14 day; in short: as §5
[34] = Renal toxicity in BALB/c mouse assessed as effect on serum urea level at 50 to 100 mg/kg, ig administered for 14 days; format: organism-based; details: in vivo, po, 336 h, dose 50-100 mg/kg, time 14 day; in short: as §5
[35] = Toxicity in BALB/c mouse assessed as effect on body weight at 50 to 100 mg/kg, ig administered for 14 days; format: organism-based; details: in vivo, po, 336 h, dose 50-100 mg/kg, time 14 day; in short: as §5
[36] = Solubility in PBS buffer at pH 7.4 assessed as precipitation of compound at 10000 nM; format: physicochemical; details: pH 7.4, 10 µM
[37] = system: Rattus norvegicus; experiment: Antiosteoporotic activity in Sprague-Dawley rat model of OVX-induced bone loss assessed as increase in trabecular bone volume at 5 mg/kg, ig administered for 3 months with 1 day break after 6 consecutive days administration; format: functional, organism-based; in short: as §1
[38] = system: Rattus norvegicus; experiment: Antiosteoporotic activity in Sprague-Dawley rat model of OVX-induced bone loss assessed as increase in number of trabeculae at 5 mg/kg, ig administered for 3 months with 1 day break after 6 consecutive days administration; format: functional, organism-based; in short: as §1
[39] = system: Rattus norvegicus; experiment: Antiosteoporotic activity in Sprague-Dawley rat model of OVX-induced bone loss assessed as narrowed gap between trabeculae at 5 mg/kg, ig administered for 3 months with 1 day break after 6 consecutive days administration; format: functional, organism-based; in short: as §1
[40] = system: Rattus norvegicus; experiment: Antiosteoporotic activity in Sprague-Dawley rat model of OVX-induced bone loss assessed as increase in thickness of trabeculae at 5 mg/kg, ig administered for 3 months with 1 day break after 6 consecutive days administration; format: functional, organism-based; in short: as §1
[41] = system: Rattus norvegicus; experiment: Antiosteoporotic activity in Sprague-Dawley rat model of OVX-induced bone loss assessed as increase in trabecular bone mineral density at 5 mg/kg, ig administered for 3 months with 1 day break after 6 consecutive days administration; format: functional, organism-based; in short: as §1

Chain of Runt-related transcription factor 2 (Mus musculus) (Q08775 whole entry): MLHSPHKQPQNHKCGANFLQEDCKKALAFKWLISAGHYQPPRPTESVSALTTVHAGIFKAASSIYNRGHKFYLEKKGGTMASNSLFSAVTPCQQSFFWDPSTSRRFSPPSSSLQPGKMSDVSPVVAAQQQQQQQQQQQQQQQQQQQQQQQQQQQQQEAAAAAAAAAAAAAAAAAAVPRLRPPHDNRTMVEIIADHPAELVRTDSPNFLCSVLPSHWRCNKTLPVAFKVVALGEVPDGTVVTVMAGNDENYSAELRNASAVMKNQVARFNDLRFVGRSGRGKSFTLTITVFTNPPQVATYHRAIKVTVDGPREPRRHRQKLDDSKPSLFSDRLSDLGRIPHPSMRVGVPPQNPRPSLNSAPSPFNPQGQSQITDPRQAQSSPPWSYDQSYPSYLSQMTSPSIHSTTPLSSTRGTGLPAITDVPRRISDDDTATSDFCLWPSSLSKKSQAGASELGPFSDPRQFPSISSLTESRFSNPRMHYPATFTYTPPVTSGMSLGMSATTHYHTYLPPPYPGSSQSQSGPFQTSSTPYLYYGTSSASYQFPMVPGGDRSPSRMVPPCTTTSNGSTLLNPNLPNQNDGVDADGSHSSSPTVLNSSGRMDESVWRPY

COc1ccc2cc(C(=O)NCCN(C)C)oc2c1
267%: Activity [5]
active: Activity [1] | Activity [2] | Activity [3] | Activity [4] | Activity [6] Dose-dependent effect | Activity [7] | Activity [8] | Activity [9]

CC[C@H](C)C(=O)O[C@H]1C[C@@H](C)C=C2C=C[C@H](C)[C@H](CC[C@@H]3C[C@@H](O)CC(=O)O3)[C@H]21 [LOVASTATIN]
Toxic: Activity [10]
256%: Activity [11]

CCOC(=O)c1cc2ccc(OC)cc2o1
0.152%: Activity [30]
Toxic: Activity [15] | Activity [17] | Activity [19] | Activity [22] | Activity [29]
Insoluble: solubility [12] | solubility [18] | solubility [36]
< 0.00247 ×10⁻⁶ cm/s: Papp A→B at 2 h, 10 µM [23]
Non-Toxic: Activity [16] | Activity [21] | Activity [24] | Activity [25] | Activity [26] | Activity [28] | Activity [31] | Activity [32] | Activity [33] | Activity [34] | Activity [35]
active: Activity [1] | Activity [2] | Activity [4] | Activity [7] | Activity [8]
373 Ω·cm²: Activity [20]
Soluble: solubility [13] | solubility [14] | solubility [27]

O=C(c1ccc(OCCN2CCCCC2)cc1)c1c(-c2ccc(O)cc2)sc2cc(O)ccc12
active: Activity [37] | Activity [38] | Activity [39] | Activity [40] | Activity [41]
